We go through three compounds from ChEMBL document CHEMBL3272249, “Esters of N-tert-butylarterenol. Long-acting new bronchodilators with reduced cardiac effects” (J Med Chem, 1976).

In data set [1] the test system is Canis familiaris. As to the kind of experiment: Bronchodilator activity in dog assessed as time of inhibition of carbachol or histamine-induced bronchoconstriction at 590 to 1180 mg/kg, it relative to control. As to conditions: dose mg/kg 590-1180; route endotracheal.
Data set [2] has as its system Canis familiaris. The data set is described as follows: Bronchodilator activity in dog assessed as degree of inhibition of carbachol or histamine-induced bronchoconstriction at 590 to 1180 mg/kg, it relative to control. As to conditions: dose mg/kg 590-1180; route endotracheal.
The subject of data set [3] is Canis familiaris. The data set is described as follows: Bronchodilator activity in dog assessed as time of inhibition of carbachol or histamine-induced bronchoconstriction at 70 to 280 mg/kg, id relative to control. It is filed as functional, Canis lupus familiaris. Particulars: dose mg/kg 70-280; route intraduodenal. The essentials: (§1)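 Anesthetized dogs with an airway cannula and a nonbreathing valve. Bronchoconstriction was induced by iv carbachol (2–4 μg/kg) or histamine diphosphate (20–50 μg/kg) and read as change in airway pressure by transducer. Each compound was tested against both agonists in different dogs, and the results were combined and averaged. Effect is % inhibition of control constriction, with at least three dogs per dose. Drugs were dissolved fresh in distilled water, diluted in saline and kept on ice.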

For data set [4], the system named is Canis familiaris. As to the kind of experiment: Cardiotoxicity in spontaneously respiring dog assessed as time of increase in heart rate at 70 to 280 mg/kg, id relative to control. In kind it is toxicity, organism-based, Canis lupus familiaris. Particulars: in vivo, other. The arrangement: dose 70-280 mg/kg, route intraduodenal. The essentials: (§2)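 Anesthetized, spontaneously respiring dogs. Heart rate monitored by lead II EKG, with blood pressure taken from the right femoral artery by pressure transducer and recorded on a polygraph. Drug stocks made fresh in distilled water, diluted in physiological saline and kept on ice. Dosing was iv, id or it as listed. The duration of the heart-rate increase was recorded in h, with more than 4 dogs per dose.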

The test system of data set [5] is Canis familiaris. As to the kind of experiment: Cardiotoxicity in spontaneously respiring dog assessed as time of increase in heart rate at 35 to 140 mg/kg, iv relative to control. Particulars: in vivo. It is filed as toxicity, organism-based, Canis lupus familiaris. The arrangement: dose 35-140 mg/kg, route intravenous. A digest of the protocol: (§3)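 Anesthetized, spontaneously respiring dogs. Heart rate was taken from a lead II EKG, and blood pressure from the right femoral artery by transducer. The increase in heart rate (beats/min) was scored on a graded scale with more than 4 dogs per dose, and its duration was recorded. Drugs were dissolved fresh in distilled water, diluted in physiological saline and kept on ice.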

The subject of data set [6] is Canis familiaris. The data set is described as follows: Cardiotoxicity in spontaneously respiring dog assessed as degree of increase in heart rate at 70 to 280 mg/kg, id relative to control. It is filed as toxicity, organism-based, Canis lupus familiaris. On the set-up: dose 70-280 mg/kg, route intraduodenal. Particulars: in vivo, other. A digest of the protocol:
as §3

For data set [7], the system named is Canis familiaris. The data set is described as follows: Bronchodilator activity in dog assessed as degree of inhibition of carbachol or histamine-induced bronchoconstriction at 70 to 280 mg/kg, id relative to control. It is filed as functional, Canis lupus familiaris. Particulars: dose mg/kg 70-280; route intraduodenal. The essentials: (§4)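 Anesthetized dogs, trachea cannulated with a nonbreathing valve. Bronchoconstriction induced by iv carbachol (2–4 μg/kg) or histamine diphosphate (20–50 μg/kg) in separate animals, and airway pressure recorded by transducer. Drug stocks were made fresh in distilled water, diluted in saline and kept on ice. Read-out was percent inhibition of control constriction, averaged over at least three dogs per dose at the higher dose. Carbachol and histamine data were combined.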

For data set [8], the system named is Canis familiaris. The data set is described as follows: Bronchodilator activity in dog assessed as time of inhibition of carbachol or histamine-induced bronchoconstriction at 540 to 1080 mg/kg, it relative to control. Particulars: dose mg/kg 540-1080; route endotracheal. It is filed as functional, Canis lupus familiaris. The essentials: as §1
In data set [9] the test system is Canis familiaris. The data set is described as follows: Bronchodilator activity in dog assessed as time of inhibition of carbachol or histamine-induced bronchoconstriction at 35 to 140 mg/kg, iv relative to control. It is filed as functional, Canis lupus familiaris. Particulars: dose mg/kg 35-140. The essentials:
(§5)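 Dog airway model: anesthetized, cannulated via a nonbreathing valve, with airway pressure changes recorded after iv carbachol (2–4 μg/kg) or histamine diphosphate (20–50 μg/kg) challenge, each agonist in different animals. Compounds were given iv, intraduodenally or intratracheally from fresh aqueous stocks diluted in saline. Duration (h) of inhibition of induced bronchoconstriction was followed, and the two agonist datasets were pooled.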

Data set [10] relates to Canis familiaris. As to the kind of experiment: Bronchodilator activity in dog assessed as degree of inhibition of carbachol or histamine-induced bronchoconstriction at 35 to 140 mg/kg, iv relative to control. As to conditions: dose mg/kg 35-140. It is filed as functional, Canis lupus familiaris. The essentials:
as §4

Data set [11] concerns Canis familiaris. As to the kind of experiment: Bronchodilator activity in dog assessed as degree of inhibition of carbachol or histamine-induced bronchoconstriction at 540 to 1080 mg/kg, it relative to control. In kind it is functional, Canis lupus familiaris. Particulars: dose mg/kg 540-1080; route endotracheal. A digest of the protocol: as §4
Data set [12] concerns Canis familiaris. As to the kind of experiment: Cardiotoxicity in spontaneously respiring dog assessed as time of increase in heart rate at 540 to 1080 mg/kg, it relative to control. As to conditions: in vivo.
The subject of data set [13] is Canis familiaris. As to the kind of experiment: Cardiotoxicity in spontaneously respiring dog assessed as degree of increase in heart rate at 540 to 1080 mg/kg, intratracheal relative to control. Particulars: in vivo.
Data set [14] relates to Canis familiaris. The data set is described as follows: Cardiotoxicity in spontaneously respiring dog assessed as degree of increase in heart rate at 35 to 140 mg/kg, iv relative to control. Particulars: in vivo. The arrangement: dose 35-140 mg/kg, route intravenous. It is filed as toxicity, organism-based, Canis lupus familiaris. The essentials: as §3
The test system of data set [15] is Canis familiaris. The data set is described as follows: Cardiotoxicity in spontaneously respiring dog assessed as time of increase in heart rate at 25 to 50 mg/kg, iv relative to control. Particulars: in vivo. It is filed as toxicity, organism-based, Canis lupus familiaris. On the set-up: dose 25-50 mg/kg, route intravenous. The essentials:
as §3

The test system of data set [16] is Canis familiaris. As to the kind of experiment: Bronchodilator activity in dog assessed as degree of inhibition of carbachol or histamine-induced bronchoconstriction at 25 to 50 mg/kg, iv relative to control. In kind it is functional, Canis lupus familiaris. Particulars: dose mg/kg 25-50. The essentials:
as §4

Data set [17] concerns Canis familiaris. As to the kind of experiment: Bronchodilator activity in dog assessed as time of inhibition of carbachol or histamine-induced bronchoconstriction at 25 to 50 mg/kg, iv relative to control. It is filed as functional, Canis lupus familiaris. Particulars: dose mg/kg 25-50. A digest of the protocol: as §5
Data set [18] concerns Canis familiaris. As to the kind of experiment: Bronchodilator activity in dog assessed as degree of inhibition of carbachol or histamine-induced bronchoconstriction at 520 to 1040 mg/kg, it relative to control. It is filed as functional, Canis lupus familiaris. As to conditions: dose mg/kg 520-1040; route endotracheal. A digest of the protocol:
as §4

In data set [19] the test system is Canis familiaris. As to the kind of experiment: Cardiotoxicity in spontaneously respiring dog assessed as degree of increase in heart rate at 25 to 50 mg/kg, iv relative to control. On the set-up: dose 25-50 mg/kg, route intravenous. Particulars: in vivo. In kind it is toxicity, organism-based, Canis lupus familiaris. A digest of the protocol:
as §3

Data set [20] deals with Canis familiaris. The data set is described as follows: Cardiotoxicity in spontaneously respiring dog assessed as degree of increase in heart rate at 520 to 1040 mg/kg, it relative to control. Particulars: in vivo, inhaled_or_intranasal. In kind it is toxicity, organism-based, Canis lupus familiaris. The arrangement: dose 520-1040 mg/kg, route endotracheal. A digest of the protocol:
as §3

In data set [21] the test system is Canis familiaris. The data set is described as follows: Cardiotoxicity in spontaneously respiring dog assessed as time of increase in heart rate at 520 to 1040 mg/kg, it relative to control. In kind it is toxicity, organism-based, Canis lupus familiaris. The arrangement: dose 520-1040 mg/kg, route endotracheal. Particulars: in vivo, inhaled_or_intranasal. The essentials: as §2

The test system of data set [22] is Canis familiaris. The data set is described as follows: Bronchodilator activity in dog assessed as time of inhibition of carbachol or histamine-induced bronchoconstriction at 520 to 1040 mg/kg, it relative to control. It is filed as functional, Canis lupus familiaris. Particulars: dose mg/kg 520-1040; route endotracheal. A digest of the protocol: as §1

Consider `CS(=O)(=O)O.Cc1cc(C)cc(C(=O)Oc2ccc([C@@H](O)CNC(C)(C)C)cc2OC(=O)c2cc(C)cc(C)c2)c1`, for which the Time in the data set on Canis familiaris [1] is less than 3 h. Besides, the “inhibition (INH)” value in the data set with Canis familiaris [2] is 20%.

For the compound `CS(=O)(=O)O.Cc1ccc(C(=O)Oc2ccc([C@@H](O)CNC(C)(C)C)cc2OC(=O)c2ccc(C)cc2)cc1`, the Time is more than 5 h in the data set on Canis familiaris [3]; 2 h with Canis familiaris [4]; 2 h in the data set with Canis familiaris [5]; more than 5 h with Canis familiaris [8]; more than 5 h in the data set with Canis familiaris [9]; less than 1 h in the data set with Canis familiaris [12]. The Activity was determined as 20% with Canis familiaris [6], 5% in the data set on Canis familiaris [13] and 20% in the data set on Canis familiaris [14]. In addition, the figures for the “inhibition (INH)” value in the data set on Canis familiaris [7], in the data set on Canis familiaris [10] and with Canis familiaris [11] were more than 70%, more than 70% and 45%, respectively.

Turning to `CC(=O)Oc1cc([C@@H](O)CNC(C)(C)C)ccc1OC(=O)c1ccc(C)cc1.CS(=O)(=O)O`, the Time was less than 0.5 h with Canis familiaris [15], less than 1 h with Canis familiaris [17], less than 1 h in the data set with Canis familiaris [21] and more than 1 h with Canis familiaris [22]. Also, the “inhibition (INH)” value in the data set on Canis familiaris [16] and with Canis familiaris [18] was more than 70% throughout. For the same compound, the Activity in the data set on Canis familiaris [19] stood at 40%; in the data set with Canis familiaris [20], 5%.
